Measurements published in ChEMBL document CHEMBL1671867, “Novel polymyxin derivatives carrying only three positive charges are effective antibacterial agents” (Antimicrob Agents Chemother, 2008).
Converted amounts (≈) assume the structure as drawn. Bridge positions count the residues as written; N and C are the ends. Square brackets hold non-standard residues; d marks the D form. Peptide text beside a SMILES is read from it. * marks the point of attachment. Decanoyl = CCCCCCCCCC(=O)*; Octanoyl = CCCCCCCC(=O)*; Dab = NCC[C@H](N)C(=O)O; Abu = CC[C@H](N)C(=O)O

Experiments:
Format in all cases: functional
[1] = test system: Escherichia coli; test: Antibacterial activity against Escherichia coli IH3080 assessed as growth inhibition at 10 ug after 18 hrs by […] in presence of 1 ug/ml rifampin
[2] = test system: Escherichia coli; test: Antibacterial activity against Escherichia coli IH3080 assessed as growth inhibition at 10 ug after 18 hrs by […]
[3] = test system: Escherichia coli; test: Antibacterial activity against Escherichia coli ATCC […] by CLSI M7-A7 agar dilution method
[4] = test system: Candida albicans; test: Antibacterial activity against Candida albicans ATCC 28366 by CLSI M7-A7 agar dilution method
[5] = test system: Staphylococcus aureus; test: Antibacterial activity against Staphylococcus aureus ATCC 25923 by CLSI M7-A7 agar dilution method
Outline: (§1)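 Agar dilution on Mueller-Hinton agar with test substance at 0.25 to 32 μg/ml in twofold steps. Spots of about 10^4 CFU applied with a multipoint inoculator.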

[6] = test system: Escherichia coli; test: Antibacterial activity against Escherichia coli SC 9253 by CLSI M7-A7 agar dilution method; outline: as §1
[7] = test system: Escherichia coli; test: Antibacterial activity against Escherichia coli SC 9252 by CLSI M7-A7 agar dilution method
[8] = test system: Pseudomonas aeruginosa; test: Antibacterial activity against Pseudomonas aeruginosa ATCC 27853 by CLSI M7-A7 agar dilution method; outline: as §1
[9] = test system: Acinetobacter baumannii; test: Antibacterial activity against Acinetobacter baumannii by CLSI M7-A7 agar dilution method
[10] = test system: Serratia marcescens; test: Antibacterial activity against Serratia marcescens ATCC 8100 by CLSI M7-A7 agar dilution method; outline: as §1
[11] = test system: Acinetobacter baumannii; test: Antibacterial activity against Acinetobacter baumannii ATCC 19606 by CLSI M7-A7 agar dilution method
[12] = test system: Citrobacter freundii; test: Antibacterial activity against Citrobacter freundii ATCC 8090 by CLSI M7-A7 agar dilution method
[13] = test system: Enterobacter cloacae; test: Antibacterial activity against Enterobacter cloacae by CLSI M7-A7 agar dilution method
[14] = test system: Enterobacter cloacae; test: Antibacterial activity against Enterobacter cloacae CCUG52947 by CLSI M7-A7 agar dilution method
[15] = test system: Enterobacter cloacae; test: Antibacterial activity against Enterobacter cloacae ATCC 23355 by CLSI M7-A7 agar dilution method
[16] = test system: Klebsiella oxytoca; test: Antibacterial activity against Klebsiella oxytoca CCUG51683 by CLSI M7-A7 agar dilution method; outline: as §1
[17] = test system: Klebsiella oxytoca; test: Antibacterial activity against Klebsiella oxytoca ATCC 13182 by CLSI M7-A7 agar dilution method; outline: as §1
[18] = test system: Klebsiella pneumoniae; test: Antibacterial activity against Klebsiella pneumoniae by CLSI M7-A7 agar dilution method; outline: as §1
[19] = test system: Escherichia coli; test: Antibacterial activity against Escherichia coli by CLSI M7-A7 agar dilution method; outline: as §1
[20] = test system: Klebsiella pneumoniae; test: Antibacterial activity against Klebsiella pneumoniae CCUG45421 by CLSI M7-A7 agar dilution method; outline: as §1
[21] = test system: Escherichia coli; test: Antibacterial activity against Escherichia coli IH3080 by CLSI M7-A7 agar dilution method

CCCCCCCC(=O)N[C@H](C(=O)N[C@H](C)C(=O)N[C@H]1CCNC(=O)[C@H]([C@@H](C)O)NC(=O)[C@H](CCN)NC(=O)[C@H](CCN)NC(=O)[C@H]([C@@H](C)O)NC(=O)[C@H](Cc2ccccc2)NC(=O)[C@H](CCN)NC1=O)[C@@H](C)O
inhibition zone (IZ) [1]: 230 mm2 | inhibition zone (IZ) [2]: 60 mm2

CCCCCCCC(=O)N[C@H](C(=O)N[C@@H](CO)C(=O)N[C@H]1CCNC(=O)[C@H]([C@@H](C)O)NC(=O)[C@H](CCN)NC(=O)[C@H](CCN)NC(=O)[C@H](CC(C)C)NC(=O)[C@H](Cc2ccccc2)NC(=O)[C@H](CCN)NC1=O)[C@@H](C)O
inhibition zone (IZ) [1]: 230 mm2 | inhibition zone (IZ) [2]: 80 mm2

CCCCCCCC(=O)N[C@H](C)C(=O)N[C@H](C)C(=O)N[C@H]1CCNC(=O)[C@H]([C@@H](C)O)NC(=O)[C@H](CCN)NC(=O)[C@H](CCN)NC(=O)[C@H](CC(C)C)NC(=O)[C@H](Cc2ccccc2)NC(=O)[C@H](CCN)NC1=O
inhibition zone (IZ) [1]: 200 mm2 | inhibition zone (IZ) [2]: 0 mm2

CCCCCCCC(=O)N[C@H](C(=O)N[C@H](CO)C(=O)N[C@H]1CCNC(=O)[C@H]([C@@H](C)O)NC(=O)[C@H](CCN)NC(=O)[C@H](CCN)NC(=O)[C@H]([C@@H](C)O)NC(=O)[C@H](Cc2ccccc2)NC(=O)[C@H](CCN)NC1=O)[C@@H](C)O
inhibition zone (IZ) [1]: 190 mm2 | inhibition zone (IZ) [2]: 172 mm2

CCCCCCCC(=O)N[C@H](C(=O)N[C@@H](C(=O)N[C@H]1CCNC(=O)[C@H]([C@@H](C)O)NC(=O)[C@H](CCN)NC(=O)[C@H](CCN)NC(=O)[C@H]([C@@H](C)O)NC(=O)[C@H](Cc2ccccc2)NC(=O)[C@H](CCN)NC1=O)[C@@H](C)O)[C@@H](C)O
inhibition zone (IZ) [1]: 250 mm2 | inhibition zone (IZ) [2]: 200 mm2

CCCCCCCC(=O)N[C@H](C(=O)N[C@H](C(=O)N[C@H](CO)C(=O)N[C@H]1CCNC(=O)[C@H]([C@@H](C)O)NC(=O)[C@H](CCN)NC(=O)[C@H](CCN)NC(=O)[C@H](CC(C)C)NC(=O)[C@H](Cc2ccccc2)NC(=O)[C@H](CCN)NC1=O)[C@@H](C)O)[C@@H](C)O
inhibition zone (IZ) [1]: 190 mm2 | inhibition zone (IZ) [2]: 160 mm2

CCCCCCCC(=O)N[C@@H](C)C(=O)N[C@H](C(=O)N[C@H](CO)C(=O)N[C@H]1CCNC(=O)[C@H]([C@@H](C)O)NC(=O)[C@H](CCN)NC(=O)[C@H](CCN)NC(=O)[C@H](CC(C)C)NC(=O)[C@H](Cc2ccccc2)NC(=O)[C@H](CCN)NC1=O)[C@@H](C)O
inhibition zone (IZ) [1]: 200 mm2 | inhibition zone (IZ) [2]: 160 mm2

CCCCCCCCCC(=O)N[C@H](C(=O)N[C@H](CO)C(=O)N[C@H]1CCNC(=O)[C@H]([C@@H](C)O)NC(=O)[C@H](CCN)NC(=O)[C@H](CCN)NC(=O)[C@H](CC(C)C)NC(=O)[C@@H](Cc2ccccc2)NC(=O)[C@H](CCN)NC1=O)[C@@H](C)O (Decanoyl-T[dS][Dab][Dab][dF]L[Dab][Dab]T; lactam 3-C)
MIC [3]: 2 µg/mL (≈ 1.81 µM) | inhibition zone (IZ) [1]: 150 mm2 | inhibition zone (IZ) [2]: 130 mm2 | MIC [4]: > 32 µg/mL | MIC [5]: > 32 µg/mL | MIC [6]: 16 µg/mL (≈ 14.5 µM) | MIC [7]: 8 µg/mL (≈ 7.24 µM) | MIC [8]: 4 µg/mL (≈ 3.62 µM) | MIC [9]: 2 µg/mL (≈ 1.81 µM) | MIC [10]: > 32 µg/mL | MIC [11]: 4 µg/mL (≈ 3.62 µM) | MIC [12]: 2 µg/mL (≈ 1.81 µM) | MIC [13]: 2 µg/mL (≈ 1.81 µM) | MIC [14]: 2 µg/mL (≈ 1.81 µM) | MIC [15]: 2 µg/mL (≈ 1.81 µM) | MIC [16]: 2 µg/mL (≈ 1.81 µM) | MIC [17]: 2 µg/mL (≈ 1.81 µM) | MIC [18]: 2 µg/mL (≈ 1.81 µM) | MIC [19]: 1 µg/mL (≈ 0.906 µM) | MIC [20]: 4 µg/mL (≈ 3.62 µM) | MIC [21]: 2 µg/mL (≈ 1.81 µM)

CCCCCCCC(=O)N[C@H](C(=O)N[C@@H](CC(N)=O)C(=O)N[C@H]1CCNC(=O)[C@H]([C@@H](C)O)NC(=O)[C@H](CCN)NC(=O)[C@H](CCN)NC(=O)[C@H](CC(C)C)NC(=O)[C@H](Cc2ccccc2)NC(=O)[C@H](CCN)NC1=O)[C@@H](C)O (Octanoyl-TN[Dab][Dab]FL[Dab][Dab]T; lactam 3-C)
inhibition zone (IZ) [1]: 180 mm2 | inhibition zone (IZ) [2]: 10 mm2

CCCCCCCC(=O)N[C@H](C(=O)N[C@@H](CC)C(=O)N[C@H]1CCNC(=O)[C@H]([C@@H](C)O)NC(=O)[C@H](CCN)NC(=O)[C@H](CC)NC(=O)[C@H](CC(C)C)NC(=O)[C@@H](Cc2ccccc2)NC(=O)[C@H](CCN)NC1=O)[C@@H](C)O (Octanoyl-T[Abu][Dab][Dab][dF]L[Abu][Dab]T; lactam 3-C)
inhibition zone (IZ) [1]: 10 mm2 | inhibition zone (IZ) [2]: 0 mm2
